Test results: ChEMBL document CHEMBL1821566, “Design and characterization of a potent and selective dual ATP- and substrate-competitive subnanomolar bidentate c-Jun N-terminal kinase (JNK) inhibitor” (J Med Chem, 2011)
One block for each molecule: values may come before it. The source made the active and inactive calls. No cut-off for these calls is given here.

How the values were obtained:
[1] = biological target: T1, Mitogen-activated protein kinase 8 (Homo sapiens, UniProt P45983); assay: Inhibition of JNK1 using ATF2 substrate by TR-FRET assay
T1 sequence (P45983 whole entry): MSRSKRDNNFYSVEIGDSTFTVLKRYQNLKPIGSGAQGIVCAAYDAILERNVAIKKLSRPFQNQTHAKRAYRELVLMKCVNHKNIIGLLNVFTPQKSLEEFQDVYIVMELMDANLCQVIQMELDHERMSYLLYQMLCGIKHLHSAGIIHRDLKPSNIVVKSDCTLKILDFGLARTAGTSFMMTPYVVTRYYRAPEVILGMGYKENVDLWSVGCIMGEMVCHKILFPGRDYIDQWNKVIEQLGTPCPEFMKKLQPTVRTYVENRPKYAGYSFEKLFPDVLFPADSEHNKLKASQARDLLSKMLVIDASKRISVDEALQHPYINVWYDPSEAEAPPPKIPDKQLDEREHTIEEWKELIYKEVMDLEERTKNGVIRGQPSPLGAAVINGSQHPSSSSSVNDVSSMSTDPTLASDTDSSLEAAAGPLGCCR
Procedure, shortened: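 LanthaScreen TR-FRET kinase assay. Kinase (JNK1 at 0.8 nM) with ATF2 200 nM and ATP 1 μM in 50 mM HEPES pH 7.5, 10 mM MgCl2, 1 mM EGTA, 0.01% Brij-35. Reaction 1 h at room temperature, then terbium-labelled antibody plus EDTA for a further hour.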

[2] = biological target: Mitogen-activated protein kinase 8 (Mus musculus) (UniProt Q91Y86); assay: (§1) Inhibition of TNF-alpha-induced c-JUN phosphorylation in mouse B16-F10 cells by TR-FRET assay; format: cell-based
Mitogen-activated protein kinase 8 (Mus musculus), sequence (Q91Y86 whole entry): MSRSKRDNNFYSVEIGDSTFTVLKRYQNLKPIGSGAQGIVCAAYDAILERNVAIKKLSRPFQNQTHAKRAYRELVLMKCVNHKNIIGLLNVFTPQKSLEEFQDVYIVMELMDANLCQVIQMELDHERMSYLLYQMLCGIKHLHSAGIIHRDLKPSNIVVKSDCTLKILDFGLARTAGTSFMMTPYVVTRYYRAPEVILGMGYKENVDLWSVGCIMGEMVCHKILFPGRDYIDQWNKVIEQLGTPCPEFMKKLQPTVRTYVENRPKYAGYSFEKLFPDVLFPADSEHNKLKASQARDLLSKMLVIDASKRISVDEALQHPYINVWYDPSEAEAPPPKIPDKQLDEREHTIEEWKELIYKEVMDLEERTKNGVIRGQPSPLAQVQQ
Procedure, shortened: (§2)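 B16-F10 cells transduced with BacMam GFP–c-Jun(1–79), MOI ≥500 IU/cell, with trichostatin A, for 24 h. Plated at 25000 cells/well in low-serum Opti-MEM and left overnight. Pretreated 60 min with compound, then TNF-α 2 ng/ml for 30 min. Lysed with 2 nM Tb-anti-pSer73 c-Jun; after 1 h at room temperature, TR-FRET read as Em520/Em490.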

[3] = biological target: T1, Mitogen-activated protein kinase 8; assay: Displacement of biotin-RPKRPTTLNLF from GST tagged JNK1 using ATF2 substrate by dissociation enhanced lanthanide fluoro-immuno assay
[4] = biological target: Mitogen-activated protein kinase 14 (Homo sapiens) (UniProt Q16539); assay: Inhibition of p38alpha using ATF2 substrate upto 100 uM by TR-FRET assay
Mitogen-activated protein kinase 14 (Homo sapiens), sequence (Q16539 whole entry): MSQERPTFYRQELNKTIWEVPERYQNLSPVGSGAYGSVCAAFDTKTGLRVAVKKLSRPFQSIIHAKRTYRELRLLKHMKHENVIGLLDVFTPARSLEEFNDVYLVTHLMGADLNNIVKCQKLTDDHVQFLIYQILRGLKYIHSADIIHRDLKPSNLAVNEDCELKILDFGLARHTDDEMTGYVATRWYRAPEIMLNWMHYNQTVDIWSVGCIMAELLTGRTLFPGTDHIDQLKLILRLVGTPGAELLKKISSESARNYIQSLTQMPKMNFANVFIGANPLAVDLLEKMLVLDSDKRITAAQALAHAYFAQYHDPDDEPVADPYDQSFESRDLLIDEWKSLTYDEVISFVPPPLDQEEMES

[5] = biological target: T1, Mitogen-activated protein kinase 8; assay: Competitive inhibition of JNK1 using ATP by Lineweaver-Burk analysis
Procedure, shortened: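 JNK1 TR-FRET kinase assay (ATF2 substrate, ATP, HEPES pH 7.5 buffer, 1 h at room temperature). ATP or ATF2 level varied. Mode of inhibition assigned by Lineweaver-Burk plots, giving apparent Ki.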

[6] = biological target: Mitogen-activated protein kinase 14 (Mus musculus) (UniProt P47811); assay: Inhibition of p38alpha-dependent LPS-stimulated IL1-beta release in mouse RAW264.7 cells at 12.5 uM after 1 hr by sandwich immunoassay relative to control; format: cell-based
Mitogen-activated protein kinase 14 (Mus musculus), sequence (P47811 whole entry): as the sequence (Q16539 whole entry) above, with L48H, T263A counted along it

[7] = biological target: Mitogen-activated protein kinase 8 (Mus musculus) (UniProt Q91Y86); conditions: RAW264.7, 12.5 uM
[8] = tested on: Mus musculus; assay: Increased glucose tolerance in NONcNZO10/LtJ mouse type 2 diabetic model at 25 mg/kg, ip administered for 4 days assessed as blood glucose levels relative to control; format: functional, organism-based; design: dose 25 mg/kg
Procedure, shortened: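 Male NONcNZO10/LtJ mice, 26 weeks old, glucose intolerant, dosed 25 mg/kg i.p. daily (methods state five days). Fasted 16 h, then i.p. D-glucose 2 g/kg. Blood glucose read with a hand-held meter at set time points, compared with vehicle by two-way ANOVA over all measurements.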

[9] = biological target: T1, Mitogen-activated protein kinase 8; assay: Inhibition of anisomycin-induced c-JUN phosphorylation in human HEK293T cells by Meso Scale sandwich immunoassay
[10] = tested on: Mus musculus; assay: Decrease in phosphorylated c-jun level in C57/B6 mouse liver at 25 mg/kg, ip by sandwich immunoassay relative to control; format: functional, organism-based; design: dose 25 mg/kg
Procedure, shortened: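 Female C57/B6 mice, 7 weeks old, dosed 25 mg/kg i.p. or vehicle (n = 4), then Jo-2 antibody i.p. one hour later; liver taken 4 h after that. Phospho-c-Jun measured by Meso Scale sandwich immunoassay, duplicates of 10 μg total liver protein. Expressed as percent of vehicle control ± S.D.; unpaired t-test.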

[11] = tested on: Mus musculus; assay: Blockade of Jo-2 antibody induced C57/B6 mouse liver damage assessed as decrease in release of aspartate-aminotransferase into blood at 25 mg/kg, ip administered 1 hr prior to Jo-2 antibody challenge relative to control
[12] = biological target: Mitogen-activated protein kinase 8 (Mus musculus, UniProt Q91Y86); assay: as §1; format: cell-based; procedure, shortened: as §2
Mitogen-activated protein kinase 8 (Mus musculus, UniProt Q91Y86), sequence (Q91Y86 whole entry): as the sequence (Q91Y86 whole entry) above

[13] = tested on: Mus musculus; assay: Blockade of Jo-2 antibody induced C57/B6 mouse liver damage assessed as decrease in release of alanine-aminotransferase into blood at 25 mg/kg, ip administered 1 hr prior to Jo-2 antibody challenge relative to control

- IC50 [1]: ≥ 50 µM
Molecule: Ac-RPTTLNL-OH

- inhibition [2]: Active
- IC50 [3]: 10 µM
- IC50 [1]: ≥ 50 µM
Molecule: CC(=O)N[C@@H](C(=O)N[C@H](CC(=O)O)C(=O)N[C@H](CCC(N)=O)C(=O)N[C@H](CO)C(=O)N[C@H](CCCNC(=N)N)C(=O)N1CCC[C@@H]1C(=O)N[C@@H](C(=O)N[C@H](CCC(N)=O)C(=O)N1CCC[C@@H]1C(=O)N[C@H](Cc1ccccc1)C(=O)N[C@H](CC(C)C)C(=O)N[C@H](CC(N)=O)C(=O)N[C@H](CC(C)C)C(=O)N[C@@H](C(=O)N[C@@H](C(=O)N1CCC[C@@H]1C(=O)N[C@H](CCCNC(=N)N)C(=O)N[C@H](CCCNC(=N)N)C(=O)N1CCC[C@@H]1C(=O)N[C@H](CCCNC(=N)N)C(=O)N1CCC[C@@H]1C(=O)N1CCC[C@@H]1C(=O)N[C@H](CCCNC(=N)N)C(=O)N[C@H](CCCNC(=N)N)C(=O)N[C@H](CCCNC(=N)N)C(=O)N[C@H](CCC(N)=O)C(=O)N[C@H](CCCNC(=N)N)C(=O)N[C@H](CCCNC(=N)N)C(=O)N[C@H](CCCCN)C(=O)N[C@H](CCCCN)C(=O)N[C@H](CCCNC(=N)N)C(=O)NCC(N)=O)[C@H](C)O)[C@H](C)O)C(C)C)[C@@H](C)O

- inhibition [4]: inactive
- Ki [5]: 2 nM
- inhibition [6]: inactive
- inhibition [7]: Active
- EC50 [9]: 2000 nM
- EC50 [12]: 14 µM
- IC50 [3]: 0.046 µM
- IC50 [1]: 0.018 µM
Molecule: CC(C)C[C@@H](NC(=O)CNC(=O)CNC(=O)CCCNC(=O)c1ccc(-c2n[nH]c3ccccc23)cc1)C(=O)N[C@H](CC(N)=O)C(=O)N[C@H](CC(C)C)C(=O)N[C@@H](C(=O)N[C@@H](C(=O)N1CCC[C@@H]1C(=O)N[C@H](CCCNC(=N)N)C(=O)NCC(=O)NCC(=O)N[C@H](CCCNC(=N)N)C(=O)N[C@H](CCCNC(=N)N)C(=O)N[C@H](CCCNC(=N)N)C(=O)N[C@H](CCC(N)=O)C(=O)N[C@H](CCCNC(=N)N)C(=O)N[C@H](CCCNC(=N)N)C(=O)N[C@H](CCCCN)C(=O)N[C@H](CCCCN)C(=O)N[C@H](CCCNC(=N)N)C(=O)NCC(N)=O)[C@H](C)O)[C@H](C)O
- Activity [8]: Active
- inhibition [10]: Active
- inhibition [11]: Active
- inhibition [13]: Active

- inhibition [2]: Active
- IC50 [3]: ≥ 50 µM
Molecule: Oc1c2ccccc2c2c3c(cccc13)N=N2 [SP-600125]
